We go through nine molecules from article PMC3092375 (Journal of natural products, 2011).

One series concerns the target α-glucosidase (Saccharomyces cerevisiae, UniProt P53341). The note with it: previous report; cited from earlier work.
Series [1] has as its system human neutrophils. Nature of the series: superoxide anion generation by human neutrophils in response to fMLP/CB. It counts as cell-based. The settings on record: Neutrophil.
In series [2] the test system is human neutrophils. Description: elastase release by human neutrophils in response to fMLP/CB. Type of series: cell-based. The settings on record: read-out: elastase IC50, mean ± S.E.M. (n = 3–4).
Series [3] relates to KB (nasopharyngeal) cancer cell line. Description: in vitro cytotoxicity. It counts as cell-based, human. The settings on record: KB versus the other cancer cell lines.
Series [4] concerns DU145 (prostate) cancer cell line. Description: in vitro cytotoxicity. The settings on record: DU145 versus the other cancer cell lines. Type of series: cell-based, human.
The subject of series [5] is A549 (lung) cancer cell line. Nature of the series: in vitro cytotoxicity. Type of series: cell-based, human. The note with it: A549 lung cells; compared with KB and DU145. The procedure, abridged: (§1)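 Cells grown in RPMI-1640 with 25 mM HEPES, 0.25% sodium bicarbonate, 10% FBS and 100 μg/mL kanamycin. Freshly trypsinized cells were seeded at 5000 per well, and test compound was added from DMSO-diluted stock. After three days, cells were fixed with cold 10% TCA and stained with 0.4% sulforhodamine B, and the solubilized dye was read at 562 nm.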

The test system of series [6] is HCT-8 (colon) cancer cell line. Description: in vitro cytotoxicity. Type of series: cell-based, human. The settings on record: HCT-8 colon cells; compared with KB and DU145. The procedure, abridged: as §1

α-glucosidase, sequence (P53341 whole entry): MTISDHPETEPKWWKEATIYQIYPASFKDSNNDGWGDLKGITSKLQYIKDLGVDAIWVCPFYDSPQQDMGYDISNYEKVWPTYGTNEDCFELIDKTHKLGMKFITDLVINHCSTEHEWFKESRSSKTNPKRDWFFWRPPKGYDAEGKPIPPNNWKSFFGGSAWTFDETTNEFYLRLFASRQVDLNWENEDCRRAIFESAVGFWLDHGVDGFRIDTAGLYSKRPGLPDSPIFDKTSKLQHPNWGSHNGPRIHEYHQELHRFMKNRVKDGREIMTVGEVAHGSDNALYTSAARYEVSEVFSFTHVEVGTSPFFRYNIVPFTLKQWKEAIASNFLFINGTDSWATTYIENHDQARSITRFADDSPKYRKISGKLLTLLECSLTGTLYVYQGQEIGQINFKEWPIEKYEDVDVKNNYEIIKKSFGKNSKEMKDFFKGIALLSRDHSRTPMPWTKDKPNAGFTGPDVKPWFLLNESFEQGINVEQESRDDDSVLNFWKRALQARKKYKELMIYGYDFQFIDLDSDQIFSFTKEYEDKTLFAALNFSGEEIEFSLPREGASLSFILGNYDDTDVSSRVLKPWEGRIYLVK

As to `C=C[C@H](O)C#CC#C/C=C/[C@@H](O)CCCCCCC` [Compound 29, (3S,10S)-panaxydiol], at α-glucosidase, the “inhibition of α-glucosidase activity” value is “strongly inhibited”.

As for `C=C[C@@H](O)C#CC#CC/C=C\CCCCCCC` [Compound 28, (3R)-(−)-falcarinol], the “inhibition of α-glucosidase activity” value on α-glucosidase is “strongly inhibited”.

Take `CC1(C)CC[C@]2(C(=O)O[C@@H]3O[C@H](CO)[C@@H](O)[C@H](O)[C@H]3O)CC[C@]3(C)C(=CC[C@@H]4[C@@]5(C)CC[C@H](O[C@@H]6O[C@H](C(=O)O)[C@@H](O[C@H]7O[C@@H](CO)[C@H](O)[C@H]7O)[C@H](O[C@@H]7O[C@H](CO)[C@@H](O)[C@H](O)[C@H]7O)[C@H]6O)C(C)(C)[C@@H]5CC[C@]43C)[C@@H]2C1` [Compound 9, stipuleanoside R2]: the IC50 in the series on human neutrophils [1] (read-out: IC50 values, inhibition of superoxide anion generation and elastase release) was in the range of 0.78 to 43.6 µM.

As to `C=C[C@H](O)C#CC#CC[C@@H](O)[C@H](O)CCCCCCC` [Compound 30, (3S,9R,10R)-panaxytriol], the “inhibition of α-glucosidase activity” value on α-glucosidase was “strongly inhibited”.

For the molecule `O=S(=O)(F)Cc1ccccc1` [PMSF, phenylmethylsulfonyl fluoride], the IC50 in the series on human neutrophils [2] is 95 ± 25 µM.

For the molecule `CCCCCCC/C=C\CC#CC#CC(O)CC` (stereo not drawn) [Compound 25, panaxjapyne A], at α-glucosidase, the “inhibition of α-glucosidase activity” value is given as “strongly inhibited”.

Turning to `C/C(=C/CC[C@](C)(O)[C@H]1CC[C@]2(C)[C@@H]1[C@H](O)C[C@@H]1[C@@]3(C)CC[C@H](O)C(C)(C)[C@@H]3[C@@H](O[C@@H]3O[C@H](CO)[C@@H](O)[C@H](O)[C@H]3O[C@@H]3O[C@H](CO)[C@@H](O)[C@H](O)[C@H]3O)C[C@]12C)CO` [Compound 1, panajaponol A], the selective cytotoxic activity result in series [3] and in series [4] was “greater than two- to three-fold selective” each time. In addition, the cytotoxicity entry in series [5] and in series [6] was “significantly less susceptible” throughout.

`c1ccc2c(c1)[I+]c1ccccc1-2` [DPI, Diphenyleneiodonium, reference compound]: the IC50 in the series on human neutrophils [1] (read-out: superoxide IC50) is 1.02 ± 0.35 µM.

For the molecule `C=CCCCCC[C@H](O)[C@@H](O)CC#CC#C[C@@H](O)CC` [Compound 27, panaxjapyne C], the “inhibition of α-glucosidase activity” value at α-glucosidase is given as “strongly inhibited”.
